Data reported in ChEMBL document CHEMBL1781998, “Synthesis and biological evaluation of boron peptide analogues of Belactosin C as proteasome inhibitors” (Bioorg Med Chem Lett, 2009).
Where a SMILES comes first, the peptide text is derived from it. The star is where a group is joined. Cbz = O=C(OCc1ccccc1)*

What was measured:
[1] = Inhibition of chymotrypsin-like activity of human erythrocyte 20S proteasome using Suc-LLVY-AMC substrate incubated at 37 degC for 1 hr by fluorometric assay
Method in brief: (§1)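 Compound combined with 75 µM fluorogenic substrate in 20 mM Tris pH 8.0, 0.5 mM EDTA, 0.035% SDS. Reaction started with 50 ng of purified human erythrocyte 20S proteasome and run 1 h at 37 °C. Stopped with 20 mM Tris pH 8.9, 0.5% SDS; released AMC read at 365 nm excitation / 460 nm emission.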

[2] = Inhibition of caspase-like activity of human erythrocyte 20S proteasome using Z-LLE-AMC substrate incubated at 37 degC for 1 hr by fluorometric assay; method in brief: as §1
[3] = Inhibition of trypsin-like activity of human erythrocyte 20S proteasome using Boc-LLR-AMC substrate incubated at 37 degC for 1 hr by fluorometric assay; details: in the assay text read “Boc-LRR-AMC” for “Boc-LLR-AMC”; method in brief: as §1
[4] = tested on: HeLa; experiment: Growth inhibition of human HeLa cells after 72 hrs by MTT assay; format: functional, cell-based
Method in brief: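 HeLa cells incubated for 72 h with a range of compound concentrations; viability read by MTT assay and used to derive IC50.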

[5] = tested on: HeLa; experiment: Cell cycle arrest in human HeLa cells assessed as accumulation at G1 phase at 1 uM after 24 hrs by flow cytometry (reference value: 56.4 +/- 0.39%); format: functional
[6] = tested on: HeLa; experiment: Cell cycle arrest in human HeLa cells assessed as accumulation at S phase at 1 uM after 24 hrs by flow cytometry (reference value: 30 +/- 0.46%); format: functional
[7] = tested on: HeLa; experiment: Cell cycle arrest in human HeLa cells assessed as accumulation at G2/M phase at 1 uM after 24 hrs by flow cytometry (reference value: 13.7 +/- 0.87%); format: functional
[8] = tested on: HeLa; experiment: Cell cycle arrest in human HeLa cells assessed as accumulation at G1 phase at 10 uM after 24 hrs by flow cytometry (reference value: 56.4 +/- 0.39%); format: functional
[9] = tested on: HeLa; experiment: Cell cycle arrest in human HeLa cells assessed as accumulation at S phase at 10 uM after 24 hrs by flow cytometry (reference value: 30 +/- 0.46%); format: functional
[10] = tested on: HeLa; experiment: Cell cycle arrest in human HeLa cells assessed as accumulation at G2/M phase at 10 uM after 24 hrs by flow cytometry (reference value: 13.7 +/- 0.87%); format: functional
[11] = tested on: HeLa; experiment: Induction of apoptosis in human HeLa cells at 1 uM incubated for 12 hrs using annexin V-FITC and propidiun iodide staining based flow cytometry (reference value: 2.6 +/- 0.14%); format: functional
Method in brief: (§2)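 HeLa cells treated for 12 h, then stained with annexin V-FITC and propidium iodide; apoptosis measured by flow cytometry. Values are mean ± sd of triplicate samples.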

[12] = tested on: HeLa; experiment: Induction of apoptosis in human HeLa cells at 10 uM incubated for 12 hrs using annexin V-FITC and propidiun iodide staining based flow cytometry (reference value: 2.6 +/- 0.14%); format: functional; method in brief: as §2
[13] = Antiproliferative activity against human HeLaS3 cells after 72 hrs; format: functional, cell-based; details: HeLa S3, 72 h
Method in brief: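 HeLa cells were exposed to a range of compound concentrations for 72 h, and viability was then read by MTT assay. IC50 values are growth inhibition, reported as mean ± sd of triplicate samples.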

[14] = tested on: HeLa; experiment: Cell cycle arrest in human HeLa cells assessed as accumulation at G1 phase at 0.1 uM after 24 hrs by flow cytometry (reference value: 56.4 +/- 0.39%); format: functional
[15] = tested on: HeLa; experiment: Cell cycle arrest in human HeLa cells assessed as accumulation at S phase at 0.1 uM after 24 hrs by flow cytometry (reference value: 30 +/- 0.46%); format: functional
[16] = tested on: HeLa; experiment: Cell cycle arrest in human HeLa cells assessed as accumulation at G2/M phase at 0.1 uM after 24 hrs by flow cytometry (reference value: 13.7 +/- 0.87%); format: functional
[17] = tested on: HeLa; experiment: Induction of apoptosis in human HeLa cells at 0.1 uM incubated for 12 hrs using annexin V-FITC and propidiun iodide staining based flow cytometry (reference value: 2.6 +/- 0.14%); format: functional; method in brief: as §2

Work on CC(C)C[C@H](NC(=O)CC[C@H](NC(=O)[C@H](Cc1ccccc1)NC(=O)OC(C)(C)C)C(=O)NCc1ccc2ccccc2c1)B(O)O yielded an IC50 [1] of 1.47 µM, an IC50 [2] of over 10 µM and an IC50 [3] of over 10 µM. The IC50 [4] was 0.66 µM.

CC(C)C[C@H](NC(=O)C[C@H](NC(=O)OC(C)(C)C)C(=O)NCc1ccc2ccccc2c1)B(O)O showed an IC50 [1] of 4.51 µM, an IC50 [2] of over 10 µM and an IC50 [3] of over 10 µM. The IC50 [4] was over 10 µM.

Compound CC(C)C[C@H](NC(=O)CC[C@H](NC(=O)OC(C)(C)C)C(=O)NCc1ccc2ccccc2c1)B(O)O has an IC50 [1] of over 10 µM, an IC50 [2] of over 10 µM and an IC50 [3] of over 10 µM. The IC50 [4] was over 10 µM.

In the case of CC(C)C[C@H](NC(=O)CC[C@H](NC(=O)[C@H](CC(C)C)NC(=O)OC(C)(C)C)C(=O)NCc1ccc2ccccc2c1)B(O)O, the IC50 [1] is reported as 1.5 µM, the IC50 [2] is reported as over 10 µM and the IC50 [3] is reported as over 10 µM. It also gave an IC50 [4] of 0.79 µM.

Work on CC(C)C[C@H](NC(=O)CCC[C@H](NC(=O)OC(C)(C)C)C(=O)NCc1ccc2ccccc2c1)B(O)O yielded an IC50 [1] of 4.12 µM, an IC50 [2] of over 10 µM and an IC50 [3] of over 10 µM. For the same compound, the IC50 [4] was over 10 µM.

For CC(C)C[C@H](NC(=O)CCC[C@H](NC(=O)CNC(=O)OC(C)(C)C)C(=O)NCc1ccc2ccccc2c1)B(O)O, the IC50 [1] was 2.74 µM, the IC50 [2] was over 10 µM and the IC50 [3] was over 10 µM. The IC50 [4] was over 10 µM.

For CC(C)C[C@H](NC(=O)CC[C@H](NC(=O)CNC(=O)OC(C)(C)C)C(=O)NCc1ccc2ccccc2c1)B(O)O, the IC50 [1] was 0.28 µM, the IC50 [2] was 8.54 µM and the IC50 [3] was over 10 µM. It also gave an IC50 [4] of 0.35 µM, an Activity [5] of 57.7% and an Activity [6] of 16.4%. For the same compound, the Activity [7] was 26%, the Activity [8] was 23% and the Activity [9] was 14.4%. The Activity [10] was 62.6%, the Activity [11] was 12.9% and the Activity [12] was 15.2%.

CC[C@H](C)[C@@H]1C(=O)O[C@H]1C(=O)N[C@H]1C[C@H]1C[C@H](NC(=O)[C@H](C)N)C(=O)O [BELACTOSIN A] gave an IC50 [13] of 51 µM.

In the case of CC(C)C[C@H](NC(=O)CC[C@H](NC(=O)[C@H](C)NC(=O)OC(C)(C)C)C(=O)NCc1ccc2ccccc2c1)B(O)O, the IC50 [1] is reported as 0.84 µM, the IC50 [2] is reported as 9.84 µM and the IC50 [3] is reported as over 10 µM. For the same compound, the IC50 [4] was 2.35 µM.

Compound CC(C)C[C@H](NC(=O)[C@H](Cc1ccccc1)NC(=O)c1cnccn1)B(O)O [BORTEZOMIB] has an IC50 [1] of 0.02 µM, an IC50 [2] of 0.68 µM and an IC50 [3] of over 10 µM. It also gave an IC50 [4] of 0.02 µM, an Activity [14] of 14.6% and an Activity [15] of 15.9%. It also gave an Activity [16] of 69.6% and an Activity [17] of 14.5%.

Work on CC[C@H](C)[C@@H]1C(=O)O[C@H]1C(=O)NCCC[C@H](NC(=O)[C@H](C)N)C(=O)O [BELACTOSIN C] yielded an IC50 [13] of 200 µM.

CC(C)C[C@H](NC(=O)CC[C@H](NC(=O)CNC(=O)OC(C)(C)C)C(=O)NCc1ccccc1)B(O)O gave an IC50 [1] of 0.54 µM, an IC50 [2] of over 10 µM and an IC50 [3] of over 10 µM. It also gave an IC50 [4] of 5.11 µM, an Activity [5] of 56.2% and an Activity [6] of 30.7%. The Activity [7] was 13.1%, the Activity [8] was 43.2% and the Activity [9] was 30.7%. It also gave an Activity [10] of 26%, an Activity [11] of 7.6% and an Activity [12] of 11.7%.

With CC(C)C[C@@H](C=O)NC(=O)[C@H](CC(C)C)NC(=O)[C@H](CC(C)C)NC(=O)OCc1ccccc1 [MG-132] (Cbz-Leu-Leu-Leu-aldehyde) the IC50 [1] was 0.07 µM, the IC50 [2] was 7.23 µM and the IC50 [3] was over 10 µM.

Work on CC(C)C[C@H](NC(=O)CCC[C@H](NC(=O)[C@H](C)NC(=O)OC(C)(C)C)C(=O)NCc1ccc2ccccc2c1)B(O)O yielded an IC50 [1] of 4.28 µM, an IC50 [2] of over 10 µM and an IC50 [3] of over 10 µM. The IC50 [4] was over 10 µM.
